Experimental data taken from article PMC5940653 (Leukemia, 2018).

Tested on: STAT3/5 phosphorylation in NK-S1 cells
Experiment: Wash-out assay
Format: cell-based
Settings: NK-S1, 1.0 μM pre-treatment for 2 h
How it was run: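 NK-S1 cells were grown in DMEM with 10% FBS and 10% equine serum, seeded at 2.5 × 10^6 per well, and exposed to 1.0 µM test compound or DMSO for 2 h. Cells were washed twice in PBS and resuspended in complete medium without inhibitor. They were harvested at washout and 0.5, 1, 2 and 4 h later. Phospho- and total STAT3/5 were immunoblotted, 15 μg protein per lane.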

## C[C@@H]1CCN(C(=O)CC#N)C[C@@H]1N(C)c1ncnc2[nH]ccc12 [Tofacitinib]
  recovery of phosphorylated STAT3/5 activity post inhibitor washout: within half an hour
